Assay results as given in ChEMBL document CHEMBL1139225, “Metabolism-based identification of a potent thrombin receptor antagonist” (J Med Chem, 2007).
Converted amounts (≈) assume the structure as drawn. Blank lines part the entries; values can stand above or below the compound they belong to. The source made the active and inactive calls. No cut-off for these calls is given here.

What was measured:
[1] = target: T1, Proteinase-activated receptor 1 (Homo sapiens, UniProt P25116); test: Displacement of [3H]haTRAP from PAR1 in human platelet membrane; format: cell membranes
T1 sequence (P25116 whole entry): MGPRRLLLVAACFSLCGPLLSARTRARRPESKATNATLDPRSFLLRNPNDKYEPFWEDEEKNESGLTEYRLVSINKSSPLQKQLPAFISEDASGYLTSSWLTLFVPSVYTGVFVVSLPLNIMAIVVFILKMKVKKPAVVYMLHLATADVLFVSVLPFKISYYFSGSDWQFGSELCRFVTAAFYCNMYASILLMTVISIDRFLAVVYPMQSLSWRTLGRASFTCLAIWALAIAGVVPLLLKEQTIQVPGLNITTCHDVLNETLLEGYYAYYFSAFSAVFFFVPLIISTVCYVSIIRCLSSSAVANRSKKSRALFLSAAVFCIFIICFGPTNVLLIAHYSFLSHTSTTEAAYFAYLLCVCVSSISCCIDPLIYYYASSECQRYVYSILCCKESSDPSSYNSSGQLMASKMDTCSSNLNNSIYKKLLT

[2] = AUC (0-24h) in cynomolgus monkey at 1 mg/kg, po; format: ADME, organism-based, Macaca fascicularis; set-up: time < 24 hr, dose 1 mg/kg, route oral; details: plasma
Outline: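 Cynomolgus monkeys received a single oral dose of 1 mg/kg in 20% HPβCD. Blood levels were followed at various time points afterwards.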

[3] = AUC (0-6h) in rat at 10 mg/kg, po; format: ADME, organism-based; set-up: time < 6 hr, dose 10 mg/kg, route oral; details: plasma
Outline: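 Rat oral pharmacokinetics at 10 mg/kg dosed in 20% HPβCD. Plasma exposure was reported as AUC(0-6).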

[4] = Solubility of the compound; format: physicochemical
[5] = Cmax in Sprague-Dawley rat at 300 mg/kg, po after 1 day; format: ADME, organism-based; set-up: dose 300 mg/kg, route oral; details: in vivo
Outline: (§1)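 Fed male Sprague Dawley rats, four per group, given the compound orally once daily for 10 consecutive days in 0.4% methylcellulose (100 and 300 mg/kg groups). On day 1 and day 10, plasma concentrations of parent and hydroxylated metabolites were measured at 1, 2, 4, 8, 12 and 24 h, giving AUC(0-24 h) and Cmax.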

[6] = AUC (0-6h) in rat after oral administration; format: ADME, organism-based; set-up: time < 6 hr, route oral; details: plasma
[7] = AUC (0-24h) in Sprague-Dawley rat at 300 mg/kg, po after 10 days; format: ADME, organism-based; set-up: time < 24 hr, dose 300 mg/kg, route oral; details: plasma; outline: as §1
[8] = Cmax in Sprague-Dawley rat at 300 mg/kg, po after 10 days; format: ADME, organism-based; set-up: dose 300 mg/kg, route oral; details: in vivo; outline: as §1
[9] = AUC (0-24h) in Sprague-Dawley rat at 300 mg/kg, po after 1 day; format: ADME, organism-based; set-up: time < 24 hr, dose 300 mg/kg, route oral; details: plasma; outline: as §1
[10] = Plasma concentration in cynomolgus monkey at 24 hrs; format: ADME, organism-based, Macaca fascicularis
Outline: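 Cynomolgus monkeys were given an oral dose of 3 mg/kg in 0.4% methylcellulose. Plasma was sampled at 6 and 24 h and analysed by LC-MS/MS.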

[11] = tested on: Platelet; test: Inhibition of haTRAP-induced platelet aggregation in cynomolgus monkey at 1 mg/kg after 6 hrs; format: functional, organism-based; set-up: dose 1 mg/kg; details: Macaca fascicularis
Outline: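 Ex-vivo assay in cynomolgus monkeys. The compound was given orally as a single dose (1 mg/kg or 3 mg/kg in 20% HPβCD). Platelet aggregation induced by haTRAP was then measured in samples taken after dosing, at time points up to 24 h.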

SMILES: C[C@H]1OC(=O)[C@@H]2C[C@@H]3CC(F)(F)CC[C@H]3[C@H](/C=C/c3ccc(-c4ccccc4Cl)cn3)[C@H]12
IC50 [1]: 0.011 µM

SMILES: C[C@H]1OC(=O)[C@@H]2C[C@@H]3CC(=O)CC[C@H]3[C@H](/C=C/c3ccc(-c4cccc(C(F)(F)F)c4)cn3)[C@H]12
AUC(0-t) at 24 h [2]: 31 ng·h/mL

SMILES: C[C@H]1OC(=O)[C@@H]2C[C@@H]3C[C@H](O)CC[C@H]3[C@H](/C=C/c3ccc(-c4ccc(F)cc4)cn3)[C@H]12
IC50 [1]: 0.829 µM

SMILES: C[C@H]1OC(=O)[C@@H]2C[C@H]3[C@@H](CCCC3(F)F)[C@H](/C=C/c3ccc(-c4cccc(C(F)(F)F)c4)cn3)[C@H]12
AUC(0-t) at 6 h [3]: 1200 ng·h/mL
IC50 [1]: 0.053 µM
solubility [4]: 5 µM (≈ 2.46 µg/mL)

SMILES: C[C@H]1OC(=O)[C@@H]2C[C@@H]3C[C@@H](O)CC[C@H]3[C@H](/C=C/c3ccc(-c4cccc(C(F)(F)F)c4)cn3)[C@H]12
Cmax [5]: 11000 ng/mL
IC50 [1]: 0.023 µM
AUC(0-t) at 6 h [6]: 3150 ng·h/mL
AUC(0-t) at 24 h [2]: 73 ng·h/mL
AUC at 24 h [7]: 81000 ng·h/mL
Activity [11]: Active
Cmax [8]: 47000 ng/mL
AUC(0-t) at 24 h [9]: 18000 ng·h/mL

SMILES: Cc1cccc(-c2ccc(/C=C/[C@H]3[C@@H]4CC[C@@H](O)C[C@H]4C[C@H]4C(=O)O[C@H](C)[C@@H]34)nc2)c1
IC50 [1]: 0.147 µM

Further compounds by falling IC50 [1], results first:

IC50 [1]: 0.845 µM
SMILES: C[C@H]1OC(=O)[C@@H]2C[C@@H]3CC[C@H](O)C[C@H]3[C@H](/C=C/c3ccc(-c4cccc(C(F)(F)F)c4)cn3)[C@H]12

IC50 [1]: 0.072 µM
SMILES: C[C@H]1OC(=O)[C@@H]2C[C@@H]3C[C@H](O)CC[C@H]3[C@H](/C=C/c3ccc(-c4ccccc4F)cn3)[C@H]12

Cmax [5]: 29000 ng/mL
IC50 [1]: 0.041 µM
AUC(0-t) at 6 h [6]: 5760 ng·h/mL
AUC at 24 h [7]: 150000 ng·h/mL
Cmax [8]: 79000 ng/mL
AUC(0-t) at 24 h [9]: 49000 ng·h/mL
concentration at 24 h [10]: 160 ng/mL
SMILES: C[C@H]1OC(=O)[C@@H]2C[C@H]3[C@@H](CCC[C@@H]3O)[C@H](/C=C/c3ccc(-c4cccc(C(F)(F)F)c4)cn3)[C@H]12

IC50 [1]: 0.028 µM
SMILES: C[C@H]1OC(=O)[C@@H]2C[C@H]3[C@@H](CCC[C@H]3O)[C@H](/C=C/c3ccc(-c4cccc(C(F)(F)F)c4)cn3)[C@H]12

IC50 [1]: 0.028 µM
SMILES: C[C@H]1OC(=O)[C@@H]2C[C@@H]3C[C@H](O)CC[C@H]3[C@H](/C=C/c3ccc(-c4cccc(F)c4)cn3)[C@H]12

AUC(0-t) at 6 h [3]: 1200 ng·h/mL
IC50 [1]: 0.012 µM
solubility [4]: 5 µM (≈ 2.29 µg/mL)
SMILES: C[C@H]1OC(=O)[C@@H]2C[C@@H]3CC(F)(F)CC[C@H]3[C@H](/C=C/c3ccc(-c4cccc(Cl)c4)cn3)[C@H]12
